Test results as given in ChEMBL document CHEMBL4689842, “EUbOPEN Chemogenomics Library wave 1” (2021).

Tested on: HEK-293T
Test: Multiplex assay against HEK293T;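 on Population Tubulin-Different-Phenotype (%): share of the cells with healthy nuclei that show this phenotype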
Format: toxicity, cell-based
Details: human
Outline: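 Hoechst33342, BioTracker Green Microtubule Cytoskeleton Dye, MitoTracker Red and Annexin V Alexa Fluor 680 were added to live cells at seeding, and imaging on a CQ1 microscope at 37°C and 5% CO2 followed compound addition. Gating by CellPathfinder machine learning separated cells into Hoechst high-intensity objects or normal cells, then normal cells into healthy, pyknosed or fragmented nuclei, then pyknosed cells into mitotic or apoptotic. Per cents of healthy-nucleus cells are reported for the tubulin, mitochondrial-mass and membrane-permeability phenotypes.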

[1] = 12 h, 1 µM, compound concentration 1 uM, replicate 1
[2] = 12 h, 1 µM, compound concentration 1 uM, replicate 2
[3] = 12 h, 10 µM, compound concentration 10 uM, replicate 1
[4] = 12 h, 10 µM, compound concentration 10 uM, replicate 2
[5] = 24 h, 1 µM, compound concentration 1 uM, replicate 1
[6] = 24 h, 1 µM, compound concentration 1 uM, replicate 2
[7] = 24 h, 10 µM, compound concentration 10 uM, replicate 1
[8] = 24 h, 10 µM, compound concentration 10 uM, replicate 2
[9] = 48 h, 1 µM, compound concentration 1 uM, replicate 1
[10] = 48 h, 1 µM, compound concentration 1 uM, replicate 2
[11] = 48 h, 10 µM, compound concentration 10 uM, replicate 1
[12] = 48 h, 10 µM, compound concentration 10 uM, replicate 2

## Cc1cccc(CN2CCN(C(c3ccccc3)c3ccc(Cl)cc3)CC2)c1.Cl.Cl (stereo not drawn)
[1]
  Population Apoptotic (%): 52%
  Population Fragmented Nuclei (%): 13%
  Population Healthy Nuclei (%): 25%
  Population Hoechst High Intensity Objects (%): 19%
  Population Membrane Permeable-Phenotype (%): 0%
  Population Mitochondria Different-Phenotype (%): 73%
  Population Mitotic Cells (%): 47%
  Population Normal (%): 80%
  Population Pyknosed Nuclei (%): 60%
  Population Tubulin-Different-Phenotype (%): 39%
  Total Cell Count: 198
[2]
  Population Apoptotic (%): 9%
  Population Fragmented Nuclei (%): 6%
  Population Healthy Nuclei (%): 48%
  Population Hoechst High Intensity Objects (%): 3%
  Population Membrane Permeable-Phenotype (%): 10%
  Population Mitochondria Different-Phenotype (%): 25%
  Population Mitotic Cells (%): 90%
  Population Normal (%): 96%
  Population Pyknosed Nuclei (%): 44%
  Population Tubulin-Different-Phenotype (%): 18%
  Total Cell Count: 170
[3]
  Population Apoptotic (%): 69%
  Population Fragmented Nuclei (%): 10%
  Population Healthy Nuclei (%): 40%
  Population Hoechst High Intensity Objects (%): 16%
  Population Membrane Permeable-Phenotype (%): 3%
  Population Mitochondria Different-Phenotype (%): 96%
  Population Mitotic Cells (%): 30%
  Population Normal (%): 83%
  Population Pyknosed Nuclei (%): 49%
  Population Tubulin-Different-Phenotype (%): 85%
  Total Cell Count: 255
[4]
  Population Apoptotic (%): 42%
  Population Fragmented Nuclei (%): 8%
  Population Healthy Nuclei (%): 38%
  Population Hoechst High Intensity Objects (%): 3%
  Population Membrane Permeable-Phenotype (%): 6%
  Population Mitochondria Different-Phenotype (%): 73%
  Population Mitotic Cells (%): 57%
  Population Normal (%): 96%
  Population Pyknosed Nuclei (%): 53%
  Population Tubulin-Different-Phenotype (%): 69%
  Total Cell Count: 206
[5]
  Population Apoptotic (%): 51%
  Population Fragmented Nuclei (%): 11%
  Population Healthy Nuclei (%): 33%
  Population Hoechst High Intensity Objects (%): 17%
  Population Membrane Permeable-Phenotype (%): 1%
  Population Mitochondria Different-Phenotype (%): 73%
  Population Mitotic Cells (%): 48%
  Population Normal (%): 82%
  Population Pyknosed Nuclei (%): 55%
  Population Tubulin-Different-Phenotype (%): 43%
  Total Cell Count: 204
[6]
  Population Apoptotic (%): 10%
  Population Fragmented Nuclei (%): 6%
  Population Healthy Nuclei (%): 66%
  Population Hoechst High Intensity Objects (%): 4%
  Population Membrane Permeable-Phenotype (%): 7%
  Population Mitochondria Different-Phenotype (%): 26%
  Population Mitotic Cells (%): 89%
  Population Normal (%): 95%
  Population Pyknosed Nuclei (%): 26%
  Population Tubulin-Different-Phenotype (%): 33%
  Total Cell Count: 221
[7]
  Population Apoptotic (%): 75%
  Population Fragmented Nuclei (%): 11%
  Population Healthy Nuclei (%): 41%
  Population Hoechst High Intensity Objects (%): 15%
  Population Membrane Permeable-Phenotype (%): 0%
  Population Mitochondria Different-Phenotype (%): 96%
  Population Mitotic Cells (%): 24%
  Population Normal (%): 84%
  Population Pyknosed Nuclei (%): 46%
  Population Tubulin-Different-Phenotype (%): 87%
  Total Cell Count: 274
[8]
  Population Apoptotic (%): 59%
  Population Fragmented Nuclei (%): 6%
  Population Healthy Nuclei (%): 56%
  Population Hoechst High Intensity Objects (%): 3%
  Population Membrane Permeable-Phenotype (%): 6%
  Population Mitochondria Different-Phenotype (%): 87%
  Population Mitotic Cells (%): 40%
  Population Normal (%): 96%
  Population Pyknosed Nuclei (%): 37%
  Population Tubulin-Different-Phenotype (%): 81%
  Total Cell Count: 246
[9]
  Population Apoptotic (%): 49%
  Population Fragmented Nuclei (%): 18%
  Population Healthy Nuclei (%): 34%
  Population Hoechst High Intensity Objects (%): 17%
  Population Membrane Permeable-Phenotype (%): 2%
  Population Mitochondria Different-Phenotype (%): 47%
  Population Mitotic Cells (%): 50%
  Population Normal (%): 82%
  Population Pyknosed Nuclei (%): 47%
  Population Tubulin-Different-Phenotype (%): 34%
  Total Cell Count: 244
[10]
  Population Apoptotic (%): 15%
  Population Fragmented Nuclei (%): 10%
  Population Healthy Nuclei (%): 75%
  Population Hoechst High Intensity Objects (%): 4%
  Population Membrane Permeable-Phenotype (%): 5%
  Population Mitochondria Different-Phenotype (%): 7%
  Population Mitotic Cells (%): 84%
  Population Normal (%): 95%
  Population Pyknosed Nuclei (%): 13%
  Population Tubulin-Different-Phenotype (%): 20%
  Total Cell Count: 397
[11]
  Population Apoptotic (%): 61%
  Population Fragmented Nuclei (%): 13%
  Population Healthy Nuclei (%): 55%
  Population Hoechst High Intensity Objects (%): 12%
  Population Membrane Permeable-Phenotype (%): 2%
  Population Mitochondria Different-Phenotype (%): 89%
  Population Mitotic Cells (%): 38%
  Population Normal (%): 87%
  Population Pyknosed Nuclei (%): 31%
  Population Tubulin-Different-Phenotype (%): 83%
  Total Cell Count: 309
[12]
  Population Apoptotic (%): 44%
  Population Fragmented Nuclei (%): 7%
  Population Healthy Nuclei (%): 68%
  Population Hoechst High Intensity Objects (%): 4%
  Population Membrane Permeable-Phenotype (%): 4%
  Population Mitochondria Different-Phenotype (%): 67%
  Population Mitotic Cells (%): 55%
  Population Normal (%): 95%
  Population Pyknosed Nuclei (%): 24%
  Population Tubulin-Different-Phenotype (%): 71%
  Total Cell Count: 355

## CC(C)Oc1ccccc1C(=O)Nc1ccccc1C(=O)Nc1cccc(S(=O)(=O)C(F)(F)F)c1
[1]
  Population Apoptotic (%): 64%
  Population Fragmented Nuclei (%): 10%
  Population Healthy Nuclei (%): 41%
  Population Hoechst High Intensity Objects (%): 14%
  Population Membrane Permeable-Phenotype (%): 3%
  Population Mitochondria Different-Phenotype (%): 90%
  Population Mitotic Cells (%): 35%
  Population Normal (%): 85%
  Population Pyknosed Nuclei (%): 47%
  Population Tubulin-Different-Phenotype (%): 77%
  Total Cell Count: 237
[2]
  Population Apoptotic (%): 34%
  Population Fragmented Nuclei (%): 7%
  Population Healthy Nuclei (%): 37%
  Population Hoechst High Intensity Objects (%): 6%
  Population Membrane Permeable-Phenotype (%): 8%
  Population Mitochondria Different-Phenotype (%): 58%
  Population Mitotic Cells (%): 65%
  Population Normal (%): 93%
  Population Pyknosed Nuclei (%): 55%
  Population Tubulin-Different-Phenotype (%): 76%
  Total Cell Count: 214
[3]
  Population Fragmented Nuclei (%): 11%
  Population Healthy Nuclei (%): 31%
  Population Hoechst High Intensity Objects (%): 13%
  Population Membrane Permeable-Phenotype (%): 6%
  Population Mitochondria Different-Phenotype (%): 91%
  Population Mitotic Cells (%): 34%
  Population Normal (%): 87%
  Population Pyknosed Nuclei (%): 57%
  Population Tubulin-Different-Phenotype (%): 87%
  Total Cell Count: 300
[4]
  Population Apoptotic (%): 66%
  Population Fragmented Nuclei (%): 7%
  Population Healthy Nuclei (%): 21%
  Population Hoechst High Intensity Objects (%): 4%
  Population Membrane Permeable-Phenotype (%): 9%
  Population Mitochondria Different-Phenotype (%): 71%
  Population Mitotic Cells (%): 33%
  Population Normal (%): 95%
  Population Pyknosed Nuclei (%): 71%
  Population Tubulin-Different-Phenotype (%): 83%
  Total Cell Count: 206
[5]
  Population Apoptotic (%): 64%
  Population Fragmented Nuclei (%): 16%
  Population Healthy Nuclei (%): 44%
  Population Hoechst High Intensity Objects (%): 14%
  Population Membrane Permeable-Phenotype (%): 0%
  Population Mitochondria Different-Phenotype (%): 90%
  Population Mitotic Cells (%): 35%
  Population Normal (%): 85%
  Population Pyknosed Nuclei (%): 38%
  Population Tubulin-Different-Phenotype (%): 67%
  Total Cell Count: 263
[6]
  Population Apoptotic (%): 42%
  Population Fragmented Nuclei (%): 8%
  Population Healthy Nuclei (%): 50%
  Population Hoechst High Intensity Objects (%): 3%
  Population Membrane Permeable-Phenotype (%): 3%
  Population Mitochondria Different-Phenotype (%): 66%
  Population Mitotic Cells (%): 58%
  Population Normal (%): 96%
  Population Pyknosed Nuclei (%): 41%
  Population Tubulin-Different-Phenotype (%): 83%
  Total Cell Count: 253
[7]
  Population Apoptotic (%): 61%
  Population Fragmented Nuclei (%): 18%
  Population Healthy Nuclei (%): 31%
  Population Hoechst High Intensity Objects (%): 11%
  Population Membrane Permeable-Phenotype (%): 4%
  Population Mitochondria Different-Phenotype (%): 94%
  Population Mitotic Cells (%): 38%
  Population Normal (%): 88%
  Population Pyknosed Nuclei (%): 49%
  Population Tubulin-Different-Phenotype (%): 77%
  Total Cell Count: 332
[8]
  Population Apoptotic (%): 78%
  Population Fragmented Nuclei (%): 7%
  Population Healthy Nuclei (%): 25%
  Population Hoechst High Intensity Objects (%): 3%
  Population Membrane Permeable-Phenotype (%): 9%
  Population Mitochondria Different-Phenotype (%): 84%
  Population Mitotic Cells (%): 21%
  Population Normal (%): 96%
  Population Pyknosed Nuclei (%): 67%
  Population Tubulin-Different-Phenotype (%): 81%
  Total Cell Count: 217
[9]
  Population Apoptotic (%): 63%
  Population Fragmented Nuclei (%): 19%
  Population Healthy Nuclei (%): 43%
  Population Hoechst High Intensity Objects (%): 16%
  Population Membrane Permeable-Phenotype (%): 2%
  Population Mitochondria Different-Phenotype (%): 66%
  Population Mitotic Cells (%): 36%
  Population Normal (%): 83%
  Population Pyknosed Nuclei (%): 36%
  Population Tubulin-Different-Phenotype (%): 50%
  Total Cell Count: 286
[10]
  Population Apoptotic (%): 25%
  Population Fragmented Nuclei (%): 6%
  Population Healthy Nuclei (%): 73%
  Population Hoechst High Intensity Objects (%): 5%
  Population Membrane Permeable-Phenotype (%): 3%
  Population Mitochondria Different-Phenotype (%): 46%
  Population Mitotic Cells (%): 74%
  Population Normal (%): 94%
  Population Pyknosed Nuclei (%): 19%
  Population Tubulin-Different-Phenotype (%): 74%
  Total Cell Count: 393
[11]
  Population Apoptotic (%): 59%
  Population Fragmented Nuclei (%): 35%
  Population Healthy Nuclei (%): 30%
  Population Hoechst High Intensity Objects (%): 13%
  Population Membrane Permeable-Phenotype (%): 3%
  Population Mitochondria Different-Phenotype (%): 89%
  Population Mitotic Cells (%): 40%
  Population Normal (%): 86%
  Population Pyknosed Nuclei (%): 34%
  Population Tubulin-Different-Phenotype (%): 50%
  Total Cell Count: 401
[12]
  Population Apoptotic (%): 58%
  Population Fragmented Nuclei (%): 16%
  Population Healthy Nuclei (%): 26%
  Population Hoechst High Intensity Objects (%): 5%
  Population Membrane Permeable-Phenotype (%): 15%
  Population Mitochondria Different-Phenotype (%): 64%
  Population Mitotic Cells (%): 41%
  Population Normal (%): 94%
  Population Pyknosed Nuclei (%): 56%
  Population Tubulin-Different-Phenotype (%): 79%
  Total Cell Count: 251
